In ChEMBL document CHEMBL3232759, “Hepatoprotective effects of triterpenoids from Ganoderma cochlear” (J Nat Prod, 2014):

Key:
[1] = Cytotoxicity against human HepG2 cells after 96 hrs by MTT assay; type: cell-based; conditions: read-out: MTD
Summary of the method: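 HepG2 cells seeded at 1 × 10^4 cells/well in MEM + 10% FBS, 24 h at 37 °C. Compounds diluted from DMSO stocks into MEM with 2% FBS (6.25, 12.5, 25, 50, 100, 200, 400 μM), DMSO kept below 1% (v/v). Added to monolayer; MTT read at OD570 after 96 h. % inhibition vs DMSO control; maximum nontoxic concentration determined.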

HepG2 [2] = experiment: Hepatoprotective activity against H2O2-induced human HepG2 cells assessed as reduction in ALT level at 3.88 uM after 24 hrs (reference value: 23.22 +/- 1.22 U/L); type: functional
Summary of the method: (§1)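 HepG2 cells in log phase seeded at 1 × 10^4 cells/well and held 24 h at 37 °C. Exposed to 3.2 mM H2O2 for 2 h at 37 °C, then to test compound in medium with DMSO for 24 h. ALT or AST read directly in the supernatant. Controls: DMSO-only cells and H2O2-only model. Test concentrations kept within each compound's MTT-determined maximum nontoxic level. Mean ± SD, n = 3; paired-sample test.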

HepG2 [3] = experiment: Hepatoprotective activity against H2O2-induced human HepG2 cells assessed as reduction in ALT level at 7.75 uM after 24 hrs (reference value: 23.22 +/- 1.22 U/L); type: functional; summary of the method: as §1
HepG2 [4] = experiment: Hepatoprotective activity against H2O2-induced human HepG2 cells assessed as reduction in ALT level at 15.5 uM after 24 hrs (reference value: 23.22 +/- 1.22 U/L); type: functional; summary of the method: as §1
HepG2 [5] = experiment: Hepatoprotective activity against H2O2-induced human HepG2 cells assessed as reduction in AST level at 3.88 uM after 24 hrs (reference value: 32.36 +/- 0.79 U/L); type: functional; summary of the method: as §1
HepG2 [6] = experiment: Hepatoprotective activity against H2O2-induced human HepG2 cells assessed as reduction in AST level at 7.75 uM after 24 hrs (reference value: 32.36 +/- 0.79 U/L); type: functional; summary of the method: as §1
HepG2 [7] = experiment: Hepatoprotective activity against H2O2-induced human HepG2 cells assessed as reduction in AST level at 15.5 uM after 24 hrs (reference value: 32.36 +/- 0.79 U/L); type: functional; summary of the method: as §1
HepG2 [8] = experiment: Hepatoprotective activity against H2O2-induced human HepG2 cells assessed as reduction in ALT level at 14.98 uM after 24 hrs (reference value: 23.22 +/- 1.22 U/L); type: functional; summary of the method: as §1
HepG2 [9] = experiment: Hepatoprotective activity against H2O2-induced human HepG2 cells assessed as reduction in ALT level at 29.95 uM after 24 hrs (reference value: 23.22 +/- 1.22 U/L); type: functional; summary of the method: as §1
HepG2 [10] = experiment: Hepatoprotective activity against H2O2-induced human HepG2 cells assessed as reduction in ALT level at 59.90 uM after 24 hrs (reference value: 23.22 +/- 1.22 U/L); type: functional; summary of the method: as §1
HepG2 [11] = experiment: Hepatoprotective activity against H2O2-induced human HepG2 cells assessed as reduction in AST level at 14.98 uM after 24 hrs (reference value: 32.36 +/- 0.79 U/L); type: functional; summary of the method: as §1
HepG2 [12] = experiment: Hepatoprotective activity against H2O2-induced human HepG2 cells assessed as reduction in AST level at 29.95 uM after 24 hrs (reference value: 32.36 +/- 0.79 U/L); type: functional; summary of the method: as §1
HepG2 [13] = experiment: Hepatoprotective activity against H2O2-induced human HepG2 cells assessed as reduction in AST level at 59.90 uM after 24 hrs (reference value: 32.36 +/- 0.79 U/L); type: functional; summary of the method: as §1
HepG2 [14] = experiment: Hepatoprotective activity against H2O2-induced human HepG2 cells assessed as reduction in ALT level at 4.60 uM after 24 hrs (reference value: 23.22 +/- 1.22 U/L); type: functional; summary of the method: as §1
HepG2 [15] = experiment: Hepatoprotective activity against H2O2-induced human HepG2 cells assessed as reduction in ALT level at 9.20 uM after 24 hrs (reference value: 23.22 +/- 1.22 U/L); type: functional; summary of the method: as §1
HepG2 [16] = experiment: Hepatoprotective activity against H2O2-induced human HepG2 cells assessed as reduction in ALT level at 18.40 uM after 24 hrs (reference value: 23.22 +/- 1.22 U/L); type: functional; summary of the method: as §1
HepG2 [17] = experiment: Hepatoprotective activity against H2O2-induced human HepG2 cells assessed as reduction in AST level at 4.60 uM after 24 hrs (reference value: 32.36 +/- 0.79 U/L); type: functional; summary of the method: as §1
HepG2 [18] = experiment: Hepatoprotective activity against H2O2-induced human HepG2 cells assessed as reduction in AST level at 9.20 uM after 24 hrs (reference value: 32.36 +/- 0.79 U/L); type: functional; summary of the method: as §1
HepG2 [19] = experiment: Hepatoprotective activity against H2O2-induced human HepG2 cells assessed as reduction in AST level at 18.40 uM after 24 hrs (reference value: 32.36 +/- 0.79 U/L); type: functional; summary of the method: as §1
HepG2 [20] = experiment: Hepatoprotective activity against H2O2-induced human HepG2 cells assessed as reduction in ALT level at 16.43 uM after 24 hrs (reference value: 23.22 +/- 1.22 U/L); type: functional; summary of the method: as §1
HepG2 [21] = experiment: Hepatoprotective activity against H2O2-induced human HepG2 cells assessed as reduction in ALT level at 32.85 uM after 24 hrs (reference value: 23.22 +/- 1.22 U/L); type: functional; summary of the method: as §1
HepG2 [22] = experiment: Hepatoprotective activity against H2O2-induced human HepG2 cells assessed as reduction in ALT level at 65.70 uM after 24 hrs (reference value: 23.22 +/- 1.22 U/L); type: functional; summary of the method: as §1
HepG2 [23] = experiment: Hepatoprotective activity against H2O2-induced human HepG2 cells assessed as reduction in AST level at 16.43 uM after 24 hrs (reference value: 32.36 +/- 0.79 U/L); type: functional; summary of the method: as §1
HepG2 [24] = experiment: Hepatoprotective activity against H2O2-induced human HepG2 cells assessed as reduction in AST level at 32.85 uM after 24 hrs (reference value: 32.36 +/- 0.79 U/L); type: functional; summary of the method: as §1
HepG2 [25] = experiment: Hepatoprotective activity against H2O2-induced human HepG2 cells assessed as reduction in AST level at 65.70 uM after 24 hrs (reference value: 32.36 +/- 0.79 U/L); type: functional; summary of the method: as §1

C=C(C)[C@@H]1C[C@@H]2O[C@@]1(CCC(=O)O)CC1=C2[C@]2(C)CC[C@H]([C@H](C)CCC(=O)OC)[C@@]2(C)CC1=O
MNTC at 96 h [1]: 74.6 µM

C=C(C)[C@@H]1C[C@H](O)C2=C(C(=O)C[C@]3(C)[C@@H]([C@H](C)CCC(=O)O)CC[C@@]23C)[C@@]1(C)CCC(=O)OC
Activity (HepG2 [2]): 21.01 U/L
Activity (HepG2 [3]): 19.32 U/L
Activity (HepG2 [4]): 19.73 U/L
Activity (HepG2 [5]): 28.23 U/L
Activity (HepG2 [6]): 26.54 U/L
Activity (HepG2 [7]): 26.19 U/L
MNTC at 96 h [1]: 18.4 µM

C=C(C)[C@@H]1C[C@H](O)C2=C(C(=O)C[C@]3(C)[C@@H]([C@H](C)CCC(=O)OC)CC[C@@]23C)[C@@]1(C)CCC(=O)O
MNTC at 96 h [1]: 15.5 µM

C=C(C)[C@@H]1C[C@H](O)C2=C(C(=O)C[C@]3(C)[C@@H]([C@H](C)CCC(=O)OC)CC[C@@]23C)[C@@]1(C)CCC(=O)OC
Activity (HepG2 [8]): 19.32 U/L
Activity (HepG2 [9]): 18.51 U/L
Activity (HepG2 [10]): 17.81 U/L
Activity (HepG2 [11]): 28.28 U/L
Activity (HepG2 [12]): 26.77 U/L
Activity (HepG2 [13]): 22.11 U/L
MNTC at 96 h [1]: 59.9 µM

CC(C)=CC[C@H](O)[C@@H](C)[C@H]1CC[C@@]2(C)C3=CC[C@H]4C(C)(C)[C@@H](O)CC[C@]4(C)C3=CC[C@]12C
MNTC at 96 h [1]: 150 µM

C=C(C)[C@@H]1C[C@H](O)C2=C(C(=O)C[C@]3(C)[C@@H]([C@H](C)CCC(=O)O)CC[C@@]23C)[C@@]1(C)CCC(=O)O
Activity (HepG2 [14]): 19.61 U/L
Activity (HepG2 [15]): 20.2 U/L
Activity (HepG2 [16]): 20.84 U/L
Activity (HepG2 [17]): 30.38 U/L
Activity (HepG2 [18]): 23.8 U/L
Activity (HepG2 [19]): 20.66 U/L
MNTC at 96 h [1]: 65.7 µM

C[C@H]1C(=O)CC[C@@H]2[C@]1(C)CC[C@H]1[C@@]2(C)CC[C@@]2(C)[C@@H]3CC(C)(C)CC[C@]3(C)CC[C@]12C [FRIEDELINE]
Activity (HepG2 [20]): 18.92 U/L
Activity (HepG2 [21]): 18.27 U/L
Activity (HepG2 [22]): 16.06 U/L
Activity (HepG2 [23]): 29.45 U/L
Activity (HepG2 [24]): 25.43 U/L
Activity (HepG2 [25]): 19.09 U/L
MNTC at 96 h [1]: 15 µM
